According to ChEMBL document CHEMBL2176871, “Development of ligands at γ-aminobutyrric acid type A (GABAA) receptor subtype as new agents for pain relief” (Bioorg Med Chem, 2011):
Activity calls are given as the source filed them.

Key:
Rattus norvegicus [1] = assay: Antinociceptive activity in Sprague-Dawley rat mononeuropathy pain model assessed as increase in injured paw pressure at 100 mg/kg, po after 30 mins by paw pressure test relative to non-treated control; format: functional
Summary of the method: (§1)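 Chronic constriction injury: loose ligatures placed on the common sciatic nerve under chloral hydrate; contralateral sham dissection. Tested 14 days after surgery. Paw pressure applied at 32 g/s; threshold taken as the force causing the first struggle; cut-off 250 g; pretest outliers (<40 g or >75 g) excluded. Oral dosing in 10 ml/kg; read at 15, 30 and 45 min; compared with a CMC-treated group.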

Mus musculus [2] = assay: Antihyperalgesic activity Swiss albino mouse […] assessed as licking latency time at 30 mg/kg, po after 30 mins by hot plate test (reference value: 17.4 +/- 1.2 secs); format: functional
Summary of the method: (§2)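 Hot plate at 52.5 ± 0.1 °C in non-diabetic male Swiss mice. Latency to licking of fore or hind paws was timed before dosing and every 15 min up to 60 min after oral dosing. Mice with pretest latencies below 12 s or above 18 s were excluded. Cut-off was 45 s.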

Mus musculus [3] = assay: Antihyperalgesic activity against streptozotocin-induced hyperalgesia in Swiss albino mouse […] assessed as licking latency time at 30 mg/kg, po after 15 mins by hot plate test (reference value: 10.6 +/- 0.7 secs); format: functional
Mus musculus [4] = assay: Antihyperalgesic activity Swiss albino mouse […] assessed as licking latency time at 30 mg/kg, po after 15 mins by hot plate test (reference value: 17.4 +/- 1.2 secs); format: functional; summary of the method: as §2
Mus musculus [5] = assay: Antihyperalgesic activity against streptozotocin-induced hyperalgesia in Swiss albino mouse […] assessed as licking latency time at 30 mg/kg, po after 30 mins by hot plate test (reference value: 10.6 +/- 0.7 secs); format: functional
Mus musculus [6] = assay: Antihyperalgesic activity against streptozotocin-induced hyperalgesia in Swiss albino mouse […] assessed as licking latency time at 30 mg/kg, po after 45 mins by hot plate test (reference value: 10.6 +/- 0.7 secs); format: functional
Rattus norvegicus [7] = assay: Toxicity in Sprague-Dawley rat mononeuropathy pain model assessed as effect on contralateral paw pressure at 30 mg/kg, po after 30 mins by paw pressure test; format: organism-based; set-up: dose 30 mg/kg, route oral; conditions: in vivo, 0.5 h
Summary of the method: (§3)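 Same sciatic-ligation rat model, 14 days after surgery. Threshold measured on the non-operated contralateral hind paw by analgesimeter at 32 g/s; first-struggle endpoint; 250 g cut-off; pretest rats outside 40–75 g rejected. Compound given po in 10 ml/kg; readings at 15, 30 and 45 min.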

Rattus norvegicus [8] = assay: Antinociceptive activity in Sprague-Dawley rat mononeuropathy pain model assessed as increase in injured paw pressure at 100 mg/kg, po after 15 mins by paw pressure test relative to non-treated control; format: functional; summary of the method: as §1
Mus musculus [9] = assay: Antihyperalgesic activity Swiss albino mouse […] assessed as licking latency time at 30 mg/kg, po after 60 mins by hot plate test (reference value: 17.4 +/- 1.2 secs); format: functional; summary of the method: as §2
Rattus norvegicus [10] = assay: Toxicity in Sprague-Dawley rat mononeuropathy pain model assessed as effect on contralateral paw pressure at 30 mg/kg, po after 45 mins by paw pressure test; format: organism-based; set-up: dose 30 mg/kg, route oral; conditions: in vivo, 0.75 h; summary of the method: as §3
Mus musculus [11] = assay: Antihyperalgesic activity Swiss albino mouse […] assessed as licking latency time at 30 mg/kg, po after 45 mins by hot plate test (reference value: 17.4 +/- 1.2 secs); format: functional; summary of the method: as §2
Rattus norvegicus [12] = assay: Toxicity in Sprague-Dawley rat mononeuropathy pain model assessed as effect on contralateral paw pressure at 100 mg/kg, po after 15 mins by paw pressure test; format: organism-based; set-up: dose 100 mg/kg, route oral; conditions: in vivo, 0.25 h; summary of the method: as §3
Bos taurus = species: Bos taurus; assay: Displacement of [3H]Ro151788 from GABA(A)/BzR in bovine cerebral cortex membrane at 10 uM; format: cell membranes
Summary of the method: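 Bovine cerebral cortex membranes in 50 mM Tris-citrate pH 7.4; [3H]flumazenil displacement. Compounds first tested at a fixed 10 µM; Ki determined only when inhibition exceeded 80%, using at least six concentrations. Five experiments run in triplicate; IC50 obtained by iterative curve fitting and converted to Ki with the Cheng–Prusoff equation.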

Rattus norvegicus [13] = assay: Antinociceptive activity in Sprague-Dawley rat mononeuropathy pain model assessed as increase in injured paw pressure at 30 mg/kg, po after 45 mins by paw pressure test relative to non-treated control; format: functional; summary of the method: as §1
Mus musculus [14] = assay: Anxiolytic-like activity in Swiss albino mouse at 30 mg/kg, po after 30 mins by light/dark box test; format: functional, organism-based; set-up: dose 30 mg/kg
Summary of the method: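 Male Swiss mice tested in a two-compartment light/dark box. Transfers between compartments and time spent in the lit side recorded. Compound given po 30 min before testing, in 10 ml/kg; flumazenil given i.p. for antagonism; 8 mice per group.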

Rattus norvegicus [15] = assay: Toxicity in Sprague-Dawley rat mononeuropathy pain model assessed as effect on contralateral paw pressure at 100 mg/kg, po after 45 mins by paw pressure test; format: organism-based; set-up: dose 100 mg/kg, route oral; conditions: in vivo, 0.75 h; summary of the method: as §3
Rattus norvegicus [16] = assay: Antinociceptive activity in Sprague-Dawley rat mononeuropathy pain model assessed as increase in injured paw pressure at 30 mg/kg, po after 15 mins by paw pressure test relative to non-treated control; format: functional; summary of the method: as §1
Mus musculus [17] = assay: Analgesic activity in Swiss albino mouse abdominal constriction model assessed as decrease in number of acetic acid-induced writhing at 30 to 60 mg/kg, po after 30 mins; format: functional, organism-based; conditions: Abdomen
Summary of the method: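 Male Swiss albino mice (23–30 g). Compounds given po in 1% CMC vehicle 30 min before the test. Acetic acid 0.6% injected i.p. at 10 ml/kg. Stretching movements were counted for 10 min, starting 5 min after the acetic acid injection. 8–15 mice per group.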

Rattus norvegicus [18] = assay: Toxicity in Sprague-Dawley rat mononeuropathy pain model assessed as effect on contralateral paw pressure at 100 mg/kg, po after 30 mins by paw pressure test; format: organism-based; set-up: dose 100 mg/kg, route oral; conditions: in vivo, 0.5 h; summary of the method: as §3
Mus musculus [19] = assay: Antihyperalgesic activity against streptozotocin-induced hyperalgesia in Swiss albino mouse […] assessed as licking latency time at 30 mg/kg, po after 60 mins by hot plate test (reference value: 10.6 +/- 0.7 secs); format: functional
Mus musculus [20] = assay: Anticonvulsant activity in Swiss albino mouse […] assessed as protection against intraperitoneally administered pentylenetetrazol-induced seizures at 30 mg/kg, po after 30 mins; format: functional
Summary of the method: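 Male Swiss albino mice. Compounds given po and PTZ 90 mg/kg injected 30 min later; PTZ was dissolved in 0.9% NaCl saline. Clonic generalized convulsions were recorded over 30 min. Each value is the mean of 10 mice. The methods give the PTZ route as s.c. and the table footnote gives it as ip.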

Rattus norvegicus [21] = assay: Antinociceptive activity in Sprague-Dawley rat mononeuropathy pain model assessed as increase in injured paw pressure at 100 mg/kg, po after 45 mins by paw pressure test relative to non-treated control; format: functional; summary of the method: as §1
Rattus norvegicus [22] = assay: Toxicity in Sprague-Dawley rat mononeuropathy pain model assessed as effect on contralateral paw pressure at 30 mg/kg, po after 15 mins by paw pressure test; format: organism-based; set-up: dose 30 mg/kg, route oral; conditions: in vivo, 0.25 h; summary of the method: as §3
Rattus norvegicus [23] = assay: Antinociceptive activity in Sprague-Dawley rat mononeuropathy pain model assessed as increase in injured paw pressure at 30 mg/kg, po after 30 mins by paw pressure test relative to non-treated control; format: functional; summary of the method: as §1

For `CCCCCOc1ccc2c(c1)n1ncc(I)c1n[n+]2[O-]`, the Activity (Rattus norvegicus [1]) was 38.4 g, the Time (Mus musculus [2]) was 16.7 s and the Time (Mus musculus [3]) was 9.2 s. The Time (Mus musculus [4]) was 18.3 s, the Time (Mus musculus [5]) was 9.8 s and the Time (Mus musculus [6]) was 10.4 s. It also gave an Activity (Rattus norvegicus [7]) of 61.2 g, an Activity (Rattus norvegicus [8]) of 39.2 g and a Time (Mus musculus [9]) of 17.5 s. It also gave an Activity (Rattus norvegicus [10]) of 63.1 g, a Time (Mus musculus [11]) of 17.1 s and an Activity (Rattus norvegicus [12]) of 57.4 g. For the same compound, the inhibition (Bos taurus) was > 80%, the Activity (Rattus norvegicus [13]) was 34.2 g and the Activity (Mus musculus [14]) was “Active”. The Activity (Rattus norvegicus [15]) was 60.5 g, the Activity (Rattus norvegicus [16]) was 35.6 g and the Activity (Mus musculus [17]) was “inactive”. The Activity (Rattus norvegicus [18]) was 61.3 g, the Time (Mus musculus [19]) was 9.1 s and the Activity (Mus musculus [20]) was 0%. For the same compound, the Activity (Rattus norvegicus [21]) was 33.9 g, the Activity (Rattus norvegicus [22]) was 57.3 g and the Activity (Rattus norvegicus [23]) was 37.5 g.
